Data published in ChEMBL document CHEMBL1137403, “Discovery of 2-[4-{{2-(2S,5R)-2-cyano-5-ethynyl-1-pyrrolidinyl]-2-oxoethyl]amino]- 4-methyl-1-piperidinyl]-4-pyridinecarboxylic acid (ABT-279): a very potent, selective, effective, and well-tolerated inhibitor of dipeptidyl peptidase-IV, useful for the treatment of diabetes” (J Med Chem, 2006).
Activity calls are given as the source filed them. The calls are words filed in the database; no cut-off is given here.

How the values were obtained:
Dipeptidyl peptidase 8 = Dipeptidyl peptidase 8 (Homo sapiens, UniProt Q6V1X1)
Rattus norvegicus [1] = organism: Rattus norvegicus; assay: Increase in insulin level in Zucker rat after 10 mins relative to control; format: functional
Method in brief: (§1)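 Female ZDF rats, 10 weeks old, fasted overnight, then dosed orally with vehicle or drug. Four hours after dosing (t = 0) they had free access for 4 h to a liquid mixed meal (Ensure). Plasma was sampled for drug level, active GLP-1, insulin, glucagon and glucose.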

[2] = Oral bioavailability in Sprague-Dawley rat at 5 mg/kg, po; format: ADME, organism-based; details: in vivo
Cytochrome P450 2D6 = Cytochrome P450 2D6 (Homo sapiens, UniProt P10635); assay: Inhibition of CYP2D6; format: ADME
[3] = AUC (0-24h) in rat; format: ADME, organism-based; design: time < 24 hr; details: plasma
[4] = Volume of distribution in Sprague-Dawley rat at 5 mg/kg, iv; format: ADME, organism-based; design: dose 5 mg/kg, route intravenous; details: in vivo, read-out: Vss
Rattus norvegicus [5] = assay: Electrocardiographic activity in rat upto 28 ug/ml, iv; format: functional, organism-based
Method in brief: (§2)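 Hemodynamic and electrocardiographic profile recorded in anesthetized rats or dogs given the drug intravenously, at plasma concentrations up to 28 µg/mL.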

Rattus norvegicus [6] = organism: Rattus norvegicus; assay: Reduction in postprandial glucose excursion in Zucker rat measured as AUC glucose (0-240 min) relative to control; format: functional; design: scale not given: the % may be the effect or the level left
Method in brief: as §1

Rattus norvegicus [7] = organism: Rattus norvegicus; assay: GLP1 level in Zucker rat after 10 mins; format: functional
Method in brief: as §1

[8] = Oral bioavailability in cynomolgus monkey at 2.5 mg/kg, po; format: ADME, organism-based, Macaca fascicularis; details: in vivo
[9] = Volume of distribution in terminal phase in Sprague-Dawley rat at 5 mg/kg, iv; format: ADME, organism-based; design: dose 5 mg/kg, route intravenous; details: in vivo, read-out: Vbeta
[10] = Tmax in cynomolgus monkey at 2.5 mg/kg, po; format: ADME, organism-based, Macaca fascicularis; design: dose 2.5 mg/kg, route oral; details: in vivo
Canis familiaris = assay: Hemodynamic activity in dog upto 28 ug/ml, iv; format: functional, organism-based; details: Canis lupus familiaris
Method in brief: as §2

[11] = AUC in cynomolgus monkey at 2.5 mg/kg, po; format: ADME, organism-based, Macaca fascicularis; design: dose 2.5 mg/kg, route oral; details: plasma
[12] = molecular target: Voltage-gated inwardly rectifying potassium channel KCNH2 (Homo sapiens, UniProt Q12809); assay: Binding affinity to hERG
[13] = AUC (0-24h) in dog; format: ADME, organism-based, Canis lupus familiaris; design: time < 24 hr; details: plasma
Cytochrome P450 3A4 = Cytochrome P450 3A4 (Homo sapiens, UniProt P08684); assay: Inhibition of CYP3A4; format: ADME
[14] = Cmax in Beagle dog at 2.5 mg/kg, po; format: ADME, organism-based, Canis lupus familiaris; design: dose 2.5 mg/kg, route oral; details: in vivo
[15] = Half life in cynomolgus monkey at 2.5 mg/kg, iv; format: ADME, organism-based, Macaca fascicularis; design: dose 2.5 mg/kg, route intravenous; details: in vivo
[16] = Volume of distribution in cynomolgus monkey at 2.5 mg/kg, iv; format: ADME, organism-based, Macaca fascicularis; design: dose 2.5 mg/kg, route intravenous; details: in vivo, read-out: Vss
[17] = Volume of distribution in Beagle dog at 2.5 mg/kg, iv; format: ADME, organism-based, Canis lupus familiaris; design: dose 2.5 mg/kg, route intravenous; details: in vivo, read-out: Vss
Dipeptidyl peptidase 2 = Dipeptidyl peptidase 2 (Homo sapiens, UniProt Q9UHL4); assay: Inhibition of DPP7
Rattus norvegicus [18] = organism: Rattus norvegicus; assay: Insulin level in Zucker rat after 10 mins; format: functional
Method in brief: as §1

Prolyl endopeptidase = molecular target: T1, Prolyl endopeptidase (Homo sapiens, UniProt P48147); assay: Inhibition of POP
T1 sequence (P48147 whole entry): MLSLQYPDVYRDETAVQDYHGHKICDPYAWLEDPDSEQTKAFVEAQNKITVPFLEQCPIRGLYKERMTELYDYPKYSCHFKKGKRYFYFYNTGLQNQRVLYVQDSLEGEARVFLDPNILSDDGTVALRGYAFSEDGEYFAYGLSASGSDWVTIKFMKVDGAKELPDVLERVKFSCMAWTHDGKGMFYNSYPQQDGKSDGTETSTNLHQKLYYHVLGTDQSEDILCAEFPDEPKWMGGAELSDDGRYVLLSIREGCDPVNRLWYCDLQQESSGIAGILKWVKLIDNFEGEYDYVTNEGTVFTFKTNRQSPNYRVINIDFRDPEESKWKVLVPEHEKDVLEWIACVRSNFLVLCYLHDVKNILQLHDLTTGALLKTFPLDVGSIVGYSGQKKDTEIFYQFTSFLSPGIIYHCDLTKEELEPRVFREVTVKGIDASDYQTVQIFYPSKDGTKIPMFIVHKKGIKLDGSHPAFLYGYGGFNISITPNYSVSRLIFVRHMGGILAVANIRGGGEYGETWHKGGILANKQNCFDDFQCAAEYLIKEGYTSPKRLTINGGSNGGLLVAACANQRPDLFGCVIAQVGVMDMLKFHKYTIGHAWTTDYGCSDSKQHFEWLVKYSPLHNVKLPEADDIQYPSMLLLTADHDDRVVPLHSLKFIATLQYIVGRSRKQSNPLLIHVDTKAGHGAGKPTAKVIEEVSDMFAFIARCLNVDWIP

Salmonella typhi = assay: Mutagenicity against Salmonella typhi by miniAmes test upto 2 mg/well; format: functional, organism-based; details: Salmonella enterica subsp. enterica serovar Typhi
[19] = AUC in Sprague-Dawley rat at 5 mg/kg, po; format: ADME, organism-based; design: dose 5 mg/kg, route oral; details: plasma
Prolyl endopeptidase FAP = molecular target: T2, Prolyl endopeptidase FAP (Homo sapiens, UniProt Q12884); assay: Inhibition of FAPalpha
T2 sequence (Q12884 whole entry): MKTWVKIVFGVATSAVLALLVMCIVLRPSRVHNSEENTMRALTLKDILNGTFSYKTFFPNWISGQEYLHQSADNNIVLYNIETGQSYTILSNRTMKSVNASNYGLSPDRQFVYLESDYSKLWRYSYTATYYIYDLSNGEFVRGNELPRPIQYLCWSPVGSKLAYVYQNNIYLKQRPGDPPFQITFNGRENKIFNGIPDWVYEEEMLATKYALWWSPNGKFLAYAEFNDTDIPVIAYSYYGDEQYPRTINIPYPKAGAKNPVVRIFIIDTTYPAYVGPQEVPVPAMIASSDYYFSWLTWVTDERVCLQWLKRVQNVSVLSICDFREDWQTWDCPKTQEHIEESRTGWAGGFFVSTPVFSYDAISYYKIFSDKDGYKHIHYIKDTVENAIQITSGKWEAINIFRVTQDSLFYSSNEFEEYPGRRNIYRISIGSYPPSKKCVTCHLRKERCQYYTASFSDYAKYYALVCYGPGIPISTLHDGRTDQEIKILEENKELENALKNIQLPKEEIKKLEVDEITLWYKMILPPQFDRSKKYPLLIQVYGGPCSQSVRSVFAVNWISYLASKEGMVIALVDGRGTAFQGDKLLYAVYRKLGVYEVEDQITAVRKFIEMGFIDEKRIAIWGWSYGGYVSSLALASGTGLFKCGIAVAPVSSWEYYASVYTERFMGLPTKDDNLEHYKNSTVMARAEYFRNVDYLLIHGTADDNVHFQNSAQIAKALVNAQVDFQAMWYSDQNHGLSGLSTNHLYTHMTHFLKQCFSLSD

Chain of Voltage-gated inwardly rectifying potassium channel KCNH2 (Q12809 whole entry): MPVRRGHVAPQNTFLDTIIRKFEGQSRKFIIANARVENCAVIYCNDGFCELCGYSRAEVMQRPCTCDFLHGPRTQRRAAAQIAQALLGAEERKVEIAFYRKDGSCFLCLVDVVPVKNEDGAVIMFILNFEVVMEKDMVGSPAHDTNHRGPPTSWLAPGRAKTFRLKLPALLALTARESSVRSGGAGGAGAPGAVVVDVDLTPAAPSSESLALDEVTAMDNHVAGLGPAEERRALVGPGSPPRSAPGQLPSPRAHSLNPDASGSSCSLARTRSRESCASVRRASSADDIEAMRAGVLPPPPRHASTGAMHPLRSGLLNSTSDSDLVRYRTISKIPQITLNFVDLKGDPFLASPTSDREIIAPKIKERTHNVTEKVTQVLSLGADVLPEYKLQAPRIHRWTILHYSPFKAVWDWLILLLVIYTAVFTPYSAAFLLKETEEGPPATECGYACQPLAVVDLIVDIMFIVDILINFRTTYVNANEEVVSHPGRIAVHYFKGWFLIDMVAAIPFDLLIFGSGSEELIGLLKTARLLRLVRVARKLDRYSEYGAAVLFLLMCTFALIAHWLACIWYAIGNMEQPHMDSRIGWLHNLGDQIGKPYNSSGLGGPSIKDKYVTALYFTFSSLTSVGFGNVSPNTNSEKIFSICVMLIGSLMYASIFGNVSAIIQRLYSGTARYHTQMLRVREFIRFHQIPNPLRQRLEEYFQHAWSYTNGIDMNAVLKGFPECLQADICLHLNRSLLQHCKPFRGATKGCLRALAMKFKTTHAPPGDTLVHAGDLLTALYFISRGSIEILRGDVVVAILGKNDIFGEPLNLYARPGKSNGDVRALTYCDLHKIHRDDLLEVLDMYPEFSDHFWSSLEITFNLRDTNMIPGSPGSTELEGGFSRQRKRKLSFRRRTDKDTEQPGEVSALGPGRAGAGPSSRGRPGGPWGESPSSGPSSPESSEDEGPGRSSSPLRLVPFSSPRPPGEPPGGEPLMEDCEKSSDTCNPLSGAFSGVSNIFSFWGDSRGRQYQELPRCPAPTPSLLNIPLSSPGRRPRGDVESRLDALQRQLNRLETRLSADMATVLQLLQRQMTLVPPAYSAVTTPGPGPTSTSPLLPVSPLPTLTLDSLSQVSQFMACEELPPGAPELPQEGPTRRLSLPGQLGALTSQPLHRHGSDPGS
Chain of Cytochrome P450 2D6 (P10635 whole entry): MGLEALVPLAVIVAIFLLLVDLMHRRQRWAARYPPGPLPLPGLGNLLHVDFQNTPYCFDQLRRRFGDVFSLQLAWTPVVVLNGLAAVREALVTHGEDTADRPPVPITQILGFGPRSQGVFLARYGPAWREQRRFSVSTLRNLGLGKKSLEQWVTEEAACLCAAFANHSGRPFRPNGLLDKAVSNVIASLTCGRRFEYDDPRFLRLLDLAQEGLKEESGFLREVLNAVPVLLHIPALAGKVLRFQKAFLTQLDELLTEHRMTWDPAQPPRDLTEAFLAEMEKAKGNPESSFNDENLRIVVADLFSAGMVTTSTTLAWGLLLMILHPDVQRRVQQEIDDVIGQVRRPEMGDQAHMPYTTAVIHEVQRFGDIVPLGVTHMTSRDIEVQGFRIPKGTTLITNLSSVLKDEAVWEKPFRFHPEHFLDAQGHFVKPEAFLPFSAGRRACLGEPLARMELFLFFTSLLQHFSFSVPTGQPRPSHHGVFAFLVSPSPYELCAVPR
Chain of Dipeptidyl peptidase 8 (Q6V1X1 whole entry): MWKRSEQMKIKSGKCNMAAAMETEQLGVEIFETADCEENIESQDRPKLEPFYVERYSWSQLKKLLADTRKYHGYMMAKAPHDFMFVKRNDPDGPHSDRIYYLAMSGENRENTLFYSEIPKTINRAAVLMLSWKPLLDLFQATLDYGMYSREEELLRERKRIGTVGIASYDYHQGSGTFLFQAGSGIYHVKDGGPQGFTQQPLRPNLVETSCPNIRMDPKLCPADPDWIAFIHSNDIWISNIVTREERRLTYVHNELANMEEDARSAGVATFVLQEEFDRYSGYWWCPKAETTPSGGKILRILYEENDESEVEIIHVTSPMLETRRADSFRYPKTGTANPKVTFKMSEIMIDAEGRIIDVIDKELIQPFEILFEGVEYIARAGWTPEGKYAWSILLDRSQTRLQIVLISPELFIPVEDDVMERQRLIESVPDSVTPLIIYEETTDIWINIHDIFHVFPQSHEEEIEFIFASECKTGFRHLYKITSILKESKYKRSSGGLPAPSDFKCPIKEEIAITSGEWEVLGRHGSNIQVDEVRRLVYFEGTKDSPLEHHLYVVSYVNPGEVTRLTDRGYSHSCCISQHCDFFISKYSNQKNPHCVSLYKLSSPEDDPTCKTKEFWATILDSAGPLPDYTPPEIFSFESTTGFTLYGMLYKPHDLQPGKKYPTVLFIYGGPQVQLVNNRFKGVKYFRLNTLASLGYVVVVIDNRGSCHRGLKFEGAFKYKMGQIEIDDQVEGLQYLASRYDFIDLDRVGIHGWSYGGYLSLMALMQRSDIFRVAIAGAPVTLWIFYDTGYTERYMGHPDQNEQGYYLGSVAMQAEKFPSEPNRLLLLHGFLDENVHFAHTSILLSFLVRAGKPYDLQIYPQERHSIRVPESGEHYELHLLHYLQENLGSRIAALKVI
Chain of Cytochrome P450 3A4 (P08684 whole entry): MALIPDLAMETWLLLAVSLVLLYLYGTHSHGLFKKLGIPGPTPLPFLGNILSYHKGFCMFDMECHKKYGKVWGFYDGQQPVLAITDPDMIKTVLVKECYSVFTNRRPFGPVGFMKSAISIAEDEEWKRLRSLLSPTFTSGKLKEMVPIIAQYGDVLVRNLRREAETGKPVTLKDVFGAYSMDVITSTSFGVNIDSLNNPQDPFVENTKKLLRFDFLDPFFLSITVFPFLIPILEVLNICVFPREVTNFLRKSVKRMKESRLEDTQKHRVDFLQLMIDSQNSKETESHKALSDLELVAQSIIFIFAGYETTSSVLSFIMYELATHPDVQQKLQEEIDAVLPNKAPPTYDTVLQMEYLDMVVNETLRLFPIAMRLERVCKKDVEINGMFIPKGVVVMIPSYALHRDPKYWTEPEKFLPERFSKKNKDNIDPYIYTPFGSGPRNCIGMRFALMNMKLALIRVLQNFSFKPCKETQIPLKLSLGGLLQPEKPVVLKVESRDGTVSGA

Q: For `C#C[C@H]1CC[C@@H](C#N)N1C(=O)CNC1(C)CCN(c2cc(C(=O)O)ccn2)CC1`, which Ki (Dipeptidyl peptidase 8) is on record?
A: > 30 µM

Q: And the Activity (Rattus norvegicus [1])?
A: 60%

Q: What about the bioavailability [2] of the same molecule?
A: 28%

Q: And the IC50 (Cytochrome P450 2D6)?
A: > 30 µM

Q: What about the AUC(0-t) at 24 h [3] of the same molecule?
A: 39000 ng·h/mL

Q: And the Vd [4]?
A: 2.2 L/kg

Q: What about the Activity (Rattus norvegicus [5]) of the same molecule?
A: Active

Q: What about the Activity (Rattus norvegicus [6]) of the same molecule?
A: 50%

Q: What about the Activity (Rattus norvegicus [7]) of the same molecule?
A: 29 pM

Q: And the bioavailability [8]?
A: 11.2%

Q: What about the Vd [9] of the same molecule?
A: 6.7 L/kg

Q: And the Tmax [10]?
A: 2.7 h

Q: And the Activity (Canis familiaris)?
A: Active

Q: What about the AUC [11] of the same molecule?
A: 580 ng·h/mL

Q: And the Ki [12]?
A: > 45.1 µM

Q: What about the AUC(0-t) at 24 h [13] of the same molecule?
A: 36000 ng·h/mL

Q: What about the IC50 (Cytochrome P450 3A4) of the same molecule?
A: > 30 µM

Q: And the Cmax [14]?
A: 300 ng/mL

Q: What about the half-life [15] of the same molecule?
A: 1.7 h

Q: And the Vd [16]?
A: 0.3 L/kg

Q: What about the Vd [17] of the same molecule?
A: 1.5 L/kg

Q: And the Ki (Dipeptidyl peptidase 2)?
A: > 30 µM

Q: What about the Activity (Rattus norvegicus [18]) of the same molecule?
A: 39 ng/mL

Q: And the Ki (Prolyl endopeptidase)?
A: > 30 µM

Q: What about the Activity (Salmonella typhi) of the same molecule?
A: inactive

Q: And the AUC [19]?
A: 2100 ng·h/mL

Q: And the Ki (Prolyl endopeptidase FAP)?
A: > 30 µM
